Entries after “also recorded” stand apart in the source; their conditions may differ.
Tests used:
I-A^d = biological target: T1, I-A^d (Mus musculus, UniProt P01921+P04228); assay: MHC binding assay, inhibition of radiolabeled peptide binding, I-A^d
T1 sequence (P04228 24-256): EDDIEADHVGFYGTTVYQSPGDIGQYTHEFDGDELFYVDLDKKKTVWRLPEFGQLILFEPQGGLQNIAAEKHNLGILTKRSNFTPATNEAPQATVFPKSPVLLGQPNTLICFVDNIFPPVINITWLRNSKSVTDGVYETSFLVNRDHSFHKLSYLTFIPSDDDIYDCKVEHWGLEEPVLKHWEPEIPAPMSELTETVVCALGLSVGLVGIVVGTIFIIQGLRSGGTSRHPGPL
T1 sequence (P01921 28-265): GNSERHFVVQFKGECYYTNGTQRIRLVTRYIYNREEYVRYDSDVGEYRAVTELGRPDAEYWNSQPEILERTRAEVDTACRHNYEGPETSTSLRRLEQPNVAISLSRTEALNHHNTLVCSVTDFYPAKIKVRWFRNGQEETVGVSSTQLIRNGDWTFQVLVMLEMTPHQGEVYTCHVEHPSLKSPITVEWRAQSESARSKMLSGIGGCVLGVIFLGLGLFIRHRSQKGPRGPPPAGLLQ
Summary of the method: (§1)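 Class II MHC affinity-purified from mouse B cell lymphoma LB27.4. Complexes captured on Y3JP antibody-coated plates; bound cpm counted by microscintillation. Six peptide concentrations over a 100,000-fold range, ≥3 independent experiments. IC50 is the concentration giving 50% probe inhibition; unlabeled probe is the positive control.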

I-E^d = biological target: T2, I-E^d (Mus musculus, UniProt P01904+P01915); assay: MHC binding assay, inhibition of radiolabeled peptide binding, I-E^d
T2 sequence (P01904 26-255): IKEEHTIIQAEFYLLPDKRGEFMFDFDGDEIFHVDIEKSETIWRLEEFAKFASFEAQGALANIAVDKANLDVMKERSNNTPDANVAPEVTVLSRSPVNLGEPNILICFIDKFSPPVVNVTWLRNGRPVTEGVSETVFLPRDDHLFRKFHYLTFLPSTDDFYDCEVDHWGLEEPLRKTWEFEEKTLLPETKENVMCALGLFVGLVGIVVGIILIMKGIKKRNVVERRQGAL
T2 sequence (P01915 27-264 limits assumed): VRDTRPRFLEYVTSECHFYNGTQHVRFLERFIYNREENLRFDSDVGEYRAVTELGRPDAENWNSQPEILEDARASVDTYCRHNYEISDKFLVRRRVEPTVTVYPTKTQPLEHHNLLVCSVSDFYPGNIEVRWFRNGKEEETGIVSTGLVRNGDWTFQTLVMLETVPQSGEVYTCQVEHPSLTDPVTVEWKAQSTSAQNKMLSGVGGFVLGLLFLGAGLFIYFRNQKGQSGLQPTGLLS

I-A^b = biological target: T3, I-A^b (Mus musculus, UniProt P14434+P14483); assay: MHC binding assay, inhibition of radiolabeled peptide binding, I-A^b
T3 sequence (P14434 24-256): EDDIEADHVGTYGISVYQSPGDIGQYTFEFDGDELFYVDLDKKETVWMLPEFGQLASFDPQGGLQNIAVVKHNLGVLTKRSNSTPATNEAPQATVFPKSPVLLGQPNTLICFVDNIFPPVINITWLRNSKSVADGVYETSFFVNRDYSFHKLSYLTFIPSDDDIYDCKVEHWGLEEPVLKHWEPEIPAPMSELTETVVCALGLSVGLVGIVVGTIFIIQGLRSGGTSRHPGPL
T3 sequence (P14483 28-265): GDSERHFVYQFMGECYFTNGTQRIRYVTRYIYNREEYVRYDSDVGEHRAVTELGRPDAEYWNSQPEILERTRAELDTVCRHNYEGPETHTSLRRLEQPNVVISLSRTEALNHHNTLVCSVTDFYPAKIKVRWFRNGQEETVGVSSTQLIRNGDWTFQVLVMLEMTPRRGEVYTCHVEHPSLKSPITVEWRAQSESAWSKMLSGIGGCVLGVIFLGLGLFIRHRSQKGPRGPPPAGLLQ
Summary of the method: as §1

splenocytes [1] = type: cell-based, mouse; conditions: for IL-17A or IFNγ responses by ELISpot: 24 hours, 37°C
[2] = system: tetramer^+ CD44^hi CD4^+ T cells; conditions: mouse, in vivo
splenocytes [3] = conditions: mouse, in vivo
S. aureus = system: S. aureus; design: species or system S. aureus strain 923, a USA300 isolate; mice; conditions: mouse, in vivo
TFH cells = conditions: mouse, in vivo

CC[C@H](C)[C@H](NC(=O)[C@H](CCC(=O)O)NC(=O)[C@H](Cc1c[nH]cn1)NC(=O)[C@@H](NC(=O)[C@H](CCCCN)NC(=O)[C@H](Cc1c[nH]c2ccccc12)NC(=O)[C@H](CC(N)=O)NC(=O)[C@@H](NC(=O)[C@H](CCC(=O)O)NC(=O)[C@@H](N)Cc1ccc(O)cc1)C(C)C)[C@@H](C)O)C(=O)N[C@@H](CCCCN)C(=O)N[C@H](C(=O)N[C@@H](CCCCN)C(=O)NCC(=O)N[C@@H](Cc1c[nH]cn1)C(=O)N[C@@H](CC(N)=O)C(=O)O)C(C)C [LkT/C]
IC50 (I-A^d): 3.21 µM
IC50 (I-E^d): 2.2 nM
IC50 (I-A^b): 17.3 µM

CC[C@H](C)[C@H](N)C(=O)NCC(=O)NCC(=O)N[C@@H](CC(N)=O)C(=O)NCC(=O)N[C@@H](CO)C(=O)N[C@@H](Cc1ccccc1)C(=O)N[C@@H](CC(N)=O)C(=O)N[C@@H](Cc1ccc(O)cc1)C(=O)N[C@@H](CO)C(=O)N[C@@H](CCCCN)C(=O)N[C@H](C(=O)N[C@H](C(=O)N[C@@H](CO)C(=O)N[C@@H](Cc1ccc(O)cc1)C(=O)N[C@H](C(=O)O)[C@@H](C)O)[C@@H](C)CC)[C@@H](C)O [LukE153–168]
IC50 (I-A^b): 0.586 µM

CC(C)[C@H](NC(=O)CNC(=O)[C@H](Cc1c[nH]c2ccccc12)NC(=O)[C@@H](N)CCCCN)C(=O)N[C@@H](CCCCN)C(=O)N[C@@H](C)C(=O)N[C@@H](CC(N)=O)C(=O)N[C@@H](CCC(=O)O)C(=O)N[C@@H](Cc1ccccc1)C(=O)N[C@H](C(=O)N[C@H](C(=O)N1CCC[C@H]1C(=O)N[C@@H](CC(=O)O)C(=O)NCC(=O)N[C@@H](CCCCN)C(=O)N[C@@H](CCCCN)C(=O)O)[C@@H](C)O)C(C)C [LukE185–200]
IC50 (I-A^b): 4.05 µM

LukE: leukotoxin E, His-tagged, purified from E. coli; antigen and vaccine
IFNγ response by ELISpot (splenocytes [1]): weaker IFNγ; also recorded: moderate IFNg responses
IL-17A and IFNγ responses, mice expressing H-2^d compared with H-2^b (splenocytes [1]): significantly stronger IL-17A and IFNγ responses
IL-17A response by ELISpot (splenocytes [1]): strongest IL-17A responses; also recorded: strong IL-17A responses
IL-17A or IFNγ responses by ELISpot (splenocytes [1]): minimal IL-17A or IFNγ responses; also recorded: no detectable responses
LukE-specific tetramer^+ CD44^hi CD4^+ T cells after vaccination [2]: high frequencies; also recorded: strong LukE-specific T cell responses
IL-17A and IFNγ responses, vaccination compared with SSTI (splenocytes [3]): stronger IL-17A and IFNγ responses
LukE-specific IL-17A response after vaccination (splenocytes [3]): no differences in LukE-specific IL-17A responses
reduction of lesion size compared with control mice (S. aureus): approximately 40%
protection against dermonecrosis (lesion size) after vaccination (S. aureus; sc): moderately strong protection against dermonecrosis; also recorded: weaker protection
LukE-specific TFH cells after vaccination (TFH cells): expanded a population of LukE-specific TFH cells; also recorded: expansion of LukE-specific TFH cells

LukS-PV: leukocidin S-PV, purified from E. coli, GST removed; sae-regulated antigen
IFNγ response by ELISpot (splenocytes [1]): weaker IFNγ; also recorded: moderate IFNg responses
IL-17A and IFNγ responses, mice expressing H-2^d compared with H-2^b (splenocytes [1]): significantly stronger IL-17A and IFNγ responses
IL-17A response by ELISpot (splenocytes [1]): strongest IL-17A responses; also recorded: strong IL-17A responses
IL-17A or IFNγ responses by ELISpot (splenocytes [1]): minimal IL-17A or IFNγ responses; also recorded: no detectable responses

Reference: article PMC7112766 (Science Advances, 2020)
